Common to all, as to format: functional
The test system of assay [1] is Bacillus cereus. As to the kind of experiment: Antibacterial activity against Bacillus cereus ATCC 14579 at 10 mg/disc after 48 hrs by disc-diffusion method. Put shortly:
(§1)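 Disc diffusion per Bauer method under NCCLS conditions on nutrient agar/Mueller-Hinton agar. Compound dissolved in sterile DMSO at 10 mg/mL, filtered 0.2 µm, stored frozen at -15 °C; 10 mg/disc in DMSO applied. DMSO control. Inhibition zone diameter measured in mm after 48 h incubation at 28 °C.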
On the technique in general: Agar diffusion results depend on both activity and mobility in agar.

In assay [2] the test system is Escherichia coli. Description: Antibacterial activity against Escherichia coli ATCC 11775 at 10 mg/disc after 48 hrs by disc-diffusion method. In outline: as §1
Assay [3] has as its system Staphylococcus aureus. Description: Antibacterial activity against Staphylococcus aureus ATCC 12600 after 24 hrs by microdilution technique. In outline:
(§2)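 MIC by agar microdilution on Mueller-Hinton agar per NCCLS 1997. Bacteria subcultured overnight at 37 °C on MHA, Candida on SDA at 35 °C for 24-48 h, each passaged at least twice. Incubated 37 °C in humid chamber, read after 24 h.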
On the technique in general: Broth dilution looks for growth in wells or tubes with falling amounts of substance.

The test system of assay [4] is Candida albicans. Description: Antifungal activity against Candida albicans ATCC 26555 after 24 hrs by microdilution technique. In outline: as §2
Assay [5] deals with Escherichia coli. As to the kind of experiment: Antibacterial activity against Escherichia coli ATCC 11775 after 24 hrs by microdilution technique. Put shortly:
as §2

In assay [6] the test system is Bacillus cereus. As to the kind of experiment: Antibacterial activity against Bacillus cereus ATCC 14579 after 24 hrs by microdilution technique. Put shortly:
as §2

For assay [7], the system named is Aspergillus flavus. As to the kind of experiment: Antifungal activity against Aspergillus flavus ATCC 11495 after 24 hrs by microdilution technique.
Assay [8] relates to Staphylococcus aureus. Description: Antibacterial activity against Staphylococcus aureus ATCC 12600 at 10 mg/disc after 48 hrs by disc-diffusion method. In outline:
as §1

In assay [9] the test system is Candida albicans. Description: Antifungal activity against Candida albicans ATCC 26555 at 10 mg/disc after 48 hrs by disc-diffusion method. Put shortly: as §1
The test system of assay [10] is Aspergillus flavus. As to the kind of experiment: Antifungal activity against Aspergillus flavus ATCC 11495 at 10 mg/disc after 48 hrs by disc-diffusion method. Put shortly:
as §1

The structures appear in SMILES notation. ≈ marks a conversion by molar mass, not a printed value. Calls of active or inactive are those of the source. The calls are words filed in the database; no cut-off is given here.

Broadly, the MIC is the least concentration at which growth counts as inhibited. In the case of `N#Cc1c(-c2ccc(Br)cc2)[nH]c(=S)n2c(=O)c(=O)[nH]nc12`, the “diameter of the inhibition zone (DIZ)” value in [1], in [2] (DSM 30083 = JCM 1649) and in [9] was “inactive” each time. Besides, the minimal inhibitory concentration (MIC) was determined as 32 µg/mL (≈ 85.1 µM) in assay [3] (ATCC 12600, 24 h) and 16 µg/mL (≈ 42.5 µM) in assay [7] (ATCC 11495, 24 h). In addition, the MIC entry in assay [4], in [5] (DSM 30083 = JCM 1649) and in [6] was “inactive” throughout. Moreover, the “diameter of the inhibition zone (DIZ)” value in [8] was 13 mm; in assay [10], 17 mm.

On to `Cc1cc(C)n(-c2nc(=S)[nH]c(-c3ccc(Br)cc3)c2C#N)n1`, for which the “diameter of the inhibition zone (DIZ)” value came out at 12 mm in assay [1], 11 mm in [2] and 12 mm in assay [8]. The MIC came out at 32 µg/mL (≈ 82.8 µM) in [3] (ATCC 12600, 24 h); 32 µg/mL (≈ 82.8 µM) in assay [5] (DSM 30083 = JCM 1649, 24 h); 32 µg/mL (≈ 82.8 µM) in [6] (ATCC 14579, 24 h). The MIC entry in [4] and in assay [7] was “inactive” in each case. In addition, the “diameter of the inhibition zone (DIZ)” value in assay [9] and in assay [10] was “inactive” each time.

Regarding `N#Cc1c(N/N=C/c2ccc(F)cc2)nc(=S)[nH]c1-c1ccc(F)cc1`, the “diameter of the inhibition zone (DIZ)” value in assay [1] turned out to be 16 mm; in assay [2] it was 12 mm; in assay [8], 19 mm; in assay [9] it was 15 mm; in assay [10], 14 mm. For the same compound, the MIC came out at 32 µg/mL (≈ 87.1 µM) in assay [3] (ATCC 12600, 24 h); 32 µg/mL (≈ 87.1 µM) in assay [4] (ATCC 26555, 24 h); 32 µg/mL (≈ 87.1 µM) in assay [5] (DSM 30083 = JCM 1649, 24 h); 32 µg/mL (≈ 87.1 µM) in assay [6] (ATCC 14579, 24 h); 32 µg/mL (≈ 87.1 µM) in assay [7] (ATCC 11495, 24 h).

In the case of `Cc1nnc2c(C#N)c(-c3ccc(Br)cc3)[nH]c(=S)n12`, the “diameter of the inhibition zone (DIZ)” value in assay [1], in [2] (DSM 30083 = JCM 1649), in assay [8], in [9] and in [10] was “inactive” each time. Further, the MIC entry in assay [3], in assay [4], in [5] (DSM 30083 = JCM 1649), in [6] and in [7] was “inactive” throughout.

On to `N#Cc1c(NN)nc(=S)[nH]c1-c1ccc(Br)cc1`, for which the “diameter of the inhibition zone (DIZ)” value in [1] came out at 11 mm; in assay [2], 11 mm; in assay [8], 13 mm. For the same compound, the MIC came to 64 µg/mL (≈ 199 µM) in assay [3] (ATCC 12600, 24 h); 64 µg/mL (≈ 199 µM) in assay [5] (DSM 30083 = JCM 1649, 24 h); 64 µg/mL (≈ 199 µM) in assay [6] (ATCC 14579, 24 h). Further, the MIC result in assay [4] and in assay [7] was “inactive” in each case. For the same compound, the “diameter of the inhibition zone (DIZ)” value in assay [9] and in [10] was “inactive” throughout.

As for `COc1cc(-c2[nH]c(=S)n3nc(C)nc3c2C#N)cc(OC)c1OC`, the “diameter of the inhibition zone (DIZ)” value in assay [1] is 6 mm; in assay [2], 7 mm; in [8], 6 mm; in assay [9] it was 8 mm; in [10] it was 7 mm. The MIC in assay [3] (ATCC 12600, 24 h) turned out to be 128 µg/mL (≈ 358 µM); in [4] (ATCC 26555, 24 h), 128 µg/mL (≈ 358 µM); in [5] (DSM 30083 = JCM 1649, 24 h), 128 µg/mL (≈ 358 µM); in [6] (ATCC 14579, 24 h) it was 128 µg/mL (≈ 358 µM); in [7] (ATCC 11495, 24 h), 256 µg/mL (≈ 716 µM).

As to `COc1cc(-c2[nH]c(=S)n3cnnc3c2C#N)cc(OC)c1OC`, the “diameter of the inhibition zone (DIZ)” value worked out at 18 mm in assay [1]; 13 mm in [2]; 21 mm in assay [8]; 17 mm in assay [9]; 18 mm in assay [10]. Moreover, the MIC in [3] (ATCC 12600, 24 h) was 16 µg/mL (≈ 46.6 µM); in assay [4] (ATCC 26555, 24 h), 16 µg/mL (≈ 46.6 µM); in assay [5] (DSM 30083 = JCM 1649, 24 h), 16 µg/mL (≈ 46.6 µM); in assay [6] (ATCC 14579, 24 h), 16 µg/mL (≈ 46.6 µM); in [7] (ATCC 11495, 24 h), 16 µg/mL (≈ 46.6 µM).

As for `COc1cc(-c2[nH]c(=S)n3c(=S)[nH]nc3c2C#N)cc(OC)c1OC`, the “diameter of the inhibition zone (DIZ)” value in [1] is reported as 11 mm; in assay [2], 10 mm; in assay [9] it was 12 mm. The MIC result in [3] and in assay [7] was “inactive” throughout. Further, the MIC is 32 µg/mL (≈ 85.2 µM) in [4] (ATCC 26555, 24 h); 64 µg/mL (≈ 170 µM) in [5] (DSM 30083 = JCM 1649, 24 h); 64 µg/mL (≈ 170 µM) in assay [6] (ATCC 14579, 24 h). For the same compound, the “diameter of the inhibition zone (DIZ)” value in [8] and in assay [10] was “inactive” each time.

On to `COc1ccc(/C=N/Nc2nc(=S)[nH]c(-c3cc(OC)c(OC)c(OC)c3)c2C#N)cc1`, for which the “diameter of the inhibition zone (DIZ)” value in assay [1] came to 15 mm; in assay [2] it was 12 mm; in assay [8], 17 mm; in assay [9] it was 15 mm; in assay [10], 15 mm. The minimal inhibitory concentration (MIC) in assay [3] (ATCC 12600, 24 h) worked out at 32 µg/mL (≈ 70.9 µM); in [4] (ATCC 26555, 24 h) it was 32 µg/mL (≈ 70.9 µM); in assay [5] (DSM 30083 = JCM 1649, 24 h) it was 32 µg/mL (≈ 70.9 µM); in [6] (ATCC 14579, 24 h), 32 µg/mL (≈ 70.9 µM); in assay [7] (ATCC 11495, 24 h), 32 µg/mL (≈ 70.9 µM).

Turning to `N#Cc1c(-c2ccc(F)cc2)[nH]c(=S)n2ncnc12`, the “diameter of the inhibition zone (DIZ)” value in [1] amounted to 6 mm; in assay [2], 8 mm; in [8], 7 mm; in [9], 8 mm; in assay [10], 7 mm. Moreover, the MIC in assay [3] (ATCC 12600, 24 h) was determined as 128 µg/mL (≈ 472 µM); in assay [4] (ATCC 26555, 24 h), 128 µg/mL (≈ 472 µM); in assay [5] (DSM 30083 = JCM 1649, 24 h), 128 µg/mL (≈ 472 µM); in [6] (ATCC 14579, 24 h) it was 128 µg/mL (≈ 472 µM); in [7] (ATCC 11495, 24 h), 256 µg/mL (≈ 944 µM).

Consider `Cc1cc(C)n(-c2nc(=S)[nH]c(-c3ccc(F)cc3)c2C#N)n1`, for which the “diameter of the inhibition zone (DIZ)” value in assay [1] stood at 12 mm; in assay [2], 11 mm; in assay [8], 13 mm. The minimum inhibitory concentration (MIC) in assay [3] (ATCC 12600, 24 h) is 32 µg/mL (≈ 98.3 µM); in assay [5] (DSM 30083 = JCM 1649, 24 h), 32 µg/mL (≈ 98.3 µM); in [6] (ATCC 14579, 24 h), 32 µg/mL (≈ 98.3 µM). Moreover, the MIC entry in assay [4] and in [7] was “inactive” each time. The “diameter of the inhibition zone (DIZ)” value in assay [9] and in assay [10] was “inactive” each time.

Turning to `N#Cc1c(-c2ccc(Br)cc2)[nH]c(=S)n2cnnc12`, the “diameter of the inhibition zone (DIZ)” value in assay [1] is on record as 17 mm; in assay [2], 12 mm; in [8] it was 21 mm; in [9], 16 mm; in assay [10], 17 mm. Also, the minimum inhibitory concentration (MIC) in assay [3] (ATCC 12600, 24 h) was 16 µg/mL (≈ 48.2 µM); in [4] (ATCC 26555, 24 h) it was 16 µg/mL (≈ 48.2 µM); in [5] (DSM 30083 = JCM 1649, 24 h) it was 16 µg/mL (≈ 48.2 µM); in assay [6] (ATCC 14579, 24 h), 16 µg/mL (≈ 48.2 µM); in assay [7] (ATCC 11495, 24 h), 16 µg/mL (≈ 48.2 µM).

`COc1cc(-c2[nH]c(=S)nc(-n3nc(C)cc3C)c2C#N)cc(OC)c1OC`: the results for the “diameter of the inhibition zone (DIZ)” value in [1], in [2] and in assay [8] were 11 mm, 12 mm and 11 mm, respectively. The minimal inhibitory concentration (MIC) worked out at 32 µg/mL (≈ 80.5 µM) in assay [3] (ATCC 12600, 24 h); 32 µg/mL (≈ 80.5 µM) in [5] (DSM 30083 = JCM 1649, 24 h); 32 µg/mL (≈ 80.5 µM) in [6] (ATCC 14579, 24 h). In addition, the MIC result in [4] and in assay [7] was “inactive” in each case. The “diameter of the inhibition zone (DIZ)” value in assay [9] and in assay [10] was “inactive” each time.

For the origin of these results see ChEMBL document CHEMBL2434844, “Synthesis, antimicrobial, antioxidant activities of novel 6-aryl-5-cyano thiouracil derivatives” (Eur J Med Chem, 2013).
